# MEKK3 PB1 HTS: modulators (inhibitors or enhancers) of MEK5 binding to human MEKK3 PB1 domain | bead-based flow cytometry, Alexa488-MEK5 binding to MEKK3; actives lie on both sides; 0 = blocked by unlabeled MEK5, 100 = vehicle | actives 1.4% (n = 290,000) | binding response (% of control), % at 10 µM;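 active = binding response more than 3 SD above or below the average of its plate-row segment, actives on both sides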;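 also: Alexa488 bead fluorescence after subtracting the streptavidin-only scavenger bead signal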
# Beta2AR agonist: human beta-2 adrenergic receptor agonism by FAP | P07550 | Am2.2-beta2AR cells, FAP receptor internalization, flow cytometry | response, % (no concentration beside the values) | actives 0.43% (n = 340,000);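 active = response above a set limit, near 3 SD of response in nonfluorescent compounds, cut at about 42% in these data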
# Target sequence (P07550 whole entry, looked up): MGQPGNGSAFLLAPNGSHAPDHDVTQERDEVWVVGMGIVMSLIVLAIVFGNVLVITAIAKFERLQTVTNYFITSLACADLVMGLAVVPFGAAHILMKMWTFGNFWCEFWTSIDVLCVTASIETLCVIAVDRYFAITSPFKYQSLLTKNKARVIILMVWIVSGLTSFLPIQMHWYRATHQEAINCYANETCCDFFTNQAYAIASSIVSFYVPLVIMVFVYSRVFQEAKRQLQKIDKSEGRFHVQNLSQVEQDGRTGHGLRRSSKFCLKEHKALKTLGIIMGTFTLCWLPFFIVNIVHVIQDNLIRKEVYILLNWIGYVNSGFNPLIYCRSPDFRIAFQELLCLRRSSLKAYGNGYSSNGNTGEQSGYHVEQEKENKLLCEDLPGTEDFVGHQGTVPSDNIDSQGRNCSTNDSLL
# ATG4B inh: ATG4B (human) cysteine protease inhibition. Q9Y4P1. ATG4B cleavage of LC3-PLA2, NBD-HPC fluorescence, 1 h. inhibition, % at 8.33 µM. actives 0.51% (n = 340,000). AID 504462; in the data active = inhibition above about 40%
# MEKK2 mut-MEK5: signal of MEK5 binding to mutant human MEKK2 PB1 domain | actives 0.35% (n = 290,000) | percent response, % at 10 µM | bead flow cytometry, Alexa488-MEK5 binding to MEKK2 mutant; in the data active = percent response above about 24%, passing the limit was not always enough
# Dynein transport: blocks dynein driven cargo transport along microtubules; 3617.4 mouse cells, GR-EGFP nuclear translocation imaging; test concentration mostly 20 µM; stimulated with dexamethasone, 1 µM; hits give low values; z-score, hits read low; actives 0.47% (n = 220,000); AID 1381;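 active = plate z-score of nuclear minus cytoplasmic receptor signal below a set negative limit, without overly bright fluorescence or cell loss, cut at about -3.5 in these data, passing the limit was not always enough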;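 also: z-score of nuclear minus cytoplasmic ring GR-EGFP intensity difference per well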
#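 medium = tetracycline-free induction medium containing charcoal-stripped FBS | also added = 1.0 µM final dexamethasone stimulus | schedule = 48 h induction, 1 h compound, 30 min dex at 37 °C | technique = fixed, Hoechst-stained cells imaged at 10x for EGFP | measure = GR-EGFP nuclear translocation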
# MEKK2 WT-MEK5: raises or lowers MEK5 binding to wildtype human MEKK2 PB1 domain | bead flow cytometry, Alexa488-MEK5 binding to MEKK2 WT; actives lie on both sides | actives 1.1% (n = 290,000) | Q9Y2U5 | binding response (% of control), % at 10 µM; in the data active = binding response below about 67% or above about 130%
# MEKK2wt confirm: raises or lowers MEK5 binding to wildtype human MEKK2, retest; AID 1892; bead flow cytometry, Alexa488-MEK5 binding to MEKK2 WT; actives lie on both sides; binding response (% of control), % at 10 µM; shares compounds with MEKK3 PB1 HTS; actives 2.4% (n = 5,900); in the data active = binding response below about 16% or above about 210%; inactive = in between
# MEKK2mut-MEK5: signal of MEK5 binding to mutant human MEKK2, retest | shares compounds with MEKK3 PB1 HTS | bead flow cytometry, Alexa488-MEK5 binding to MEKK2 mutant | percent response, % at 10 µM | actives 2% (n = 5,900) | AID 1893; in the data active = percent response mostly above about 71%, no sharp cut-off; inactive = mostly below about 38%;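 also: higher means compound restores mutant binding toward wildtype level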
# MEKK3-MEK5 inh: MEKK3-MEK5 PB1 inhibition, single concentration confirmation; binding response (% of control), % at 10 µM; AID 1894; actives 1.8% (n = 5,900); shares compounds with MEKK3 PB1 HTS; bead flow cytometry, Alexa488-MEK5 binding to MEKK3; hits give low values;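 active = binding response below 72% of control, or above a set upper limit, though filed actives all read lower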;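 also: lower values mean stronger disruption of MEK5 binding to MEKK3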
# Hits are given with their value; – = inactive; · = not tested or not shown; [ ] = remark or other dose. An excerpt weighted towards active compounds, which were near 2.9% of everything screened.
SMILES,MEKK3 PB1 HTS,Beta2AR agonist,ATG4B inh,MEKK2 mut-MEK5,Dynein transport,MEKK2 WT-MEK5,MEKK2wt confirm,MEKK2mut-MEK5,MEKK3-MEK5 inh
O=C(N/N=C/c1coc2ccccc2c1=O)c1ccccc1,–,–,–,–,–,–,·,·,·
COc1ccc(C(NC(=O)CC(C)C)NC(=O)CC(C)C)cc1OC,–,–,–,–,–,–,·,·,·
O=C(NCCCO)c1ccc(CSc2nc3ccccc3c(=O)[nH]2)cc1,128.0,–,–,–,–,–,–,–,–
CN(Cc1ccccc1)CC(O)COc1ccc(CNCCCOc2cccnc2)cc1 (stereo unspecified),–,–,–,–,–,139,–,–,–
O=C(COC(=O)c1ccccc1Nc1ccccc1)NCc1ccccc1,–,–,–,–,–,–,·,·,·
CCCCNC(=O)CSc1nc2ccccc2c(=O)n1CCNC(C)=O,–,–,–,–,–,–,·,·,·
COc1ccccc1N(CC(=O)NCC1CCCO1)C(=O)CNS(=O)(=O)c1ccc(Cl)cc1 (stereo unspecified),128.0,–,–,–,–,–,–,–,–
O=C(/C=C/c1ccccc1)NC(NC(=S)Nc1cccc(O)c1)C(Cl)(Cl)Cl (stereo unspecified),–,–,–,–,–,139,–,–,–
Cc1[nH]c2ccccc2c1/C=N/NC(=O)c1cccc(F)c1,–,–,–,–,–,–,·,·,·
O=[N+]([O-])c1ccc(-n2nnnc2-c2ccccc2)cc1,–,–,–,–,–,–,·,·,·
NCCSc1c(-c2ccccc2)[nH]c2ccccc12,–,–,–,25.0,–,146.0,–,–,–
COc1ccccc1OCC(=O)NCCSCc1ccc(Cl)cc1,132,–,–,–,–,–,–,–,–
COC(=O)/C=c1/sc2nc3ccccc3n2c1=O,80[inhibitor],–,–,–,–,–,–,–,–
COc1ccccc1Oc1ccc(N2CC(C(=O)OCC(=O)c3ccccc3)CC2=O)cc1 (stereo unspecified),6.0[inhibitor],–,–,–,·,9.0[inhibitor],–,–,–
CCOc1ccc(NC(=O)CN(C)C(=O)c2cc(S(=O)(=O)N3CCCCC3)ccc2C)cc1OCC,·,–,–,·,·,·,·,·,·
Cc1ccc(OCc2nnc(SCc3cc(=O)[nH]c4ccccc34)o2)cc1,–,–,–,–,–,–,·,·,·
CCOC(=O)c1c(C)oc2c1c(CN1CCN(C(=O)OCC)CC1)c(O)c1ccccc12,–,–,–,–,–,–,·,·,·
CCOC(=O)c1c(C)[nH]c(C(C)=NNC(=O)Cn2nc(C)cc2C)c1C,·,–,–,·,·,·,·,·,·
CC1CCCC(C)N1CCOc1cc(N)ccc1C#N (stereo unspecified),·,–,–,·,·,·,·,·,·
CC(=O)Nc1ccc(N2C(=O)CSC2c2ccc(F)cc2)cc1 (stereo unspecified),81.0[inhibitor],–,–,–,–,–,–,–,–
Cc1cccc(C(=O)N2CCc3cc(-c4nc(NC(=O)CN5CCCC5)sc4C)ccc32)c1,–,–,–,–,·,–,·,·,·
Cc1nc2nc(SCC(=O)NCCN3CCOCC3)nn2c(C)c1Cc1ccccc1,–,–,–,–,–,–,·,·,·
Cc1ccc(S(=O)(=O)N2CCN(C)CC2c2ccccc2)cc1 (stereo unspecified),·,–,–,·,·,·,·,·,·
Cc1ccc(O)c(-c2cc(C(=O)Nc3ccc(S(=O)(=O)N4CC(C)OC(C)C4)cc3)[nH]n2)c1 (stereo unspecified),123.0,–,–,–,–,–,–,–,–
Cc1nc2nc(-c3ccccc3)cc(=O)n2[nH]1,–,–,–,–,–,–,·,·,·
SMILES,MEKK3 PB1 HTS,Beta2AR agonist,ATG4B inh,MEKK2 mut-MEK5,Dynein transport,MEKK2 WT-MEK5,MEKK2wt confirm,MEKK2mut-MEK5,MEKK3-MEK5 inh
CCOC(=O)N1CCC(Nc2nc3ccccc3n3cnnc23)CC1,0.0[inhibitor],–,–,–,–,0.0[inhibitor],–,–,–
COc1cccc(C(=O)N=c2sc3c(C)ccc(OC)c3n2C)c1,–,–,–,–,·,–,·,·,·
CCC(C)NC(=O)CO/N=C/c1ccccc1OC(F)F (stereo unspecified),–,–,–,–,–,–,·,·,·
Cc1cccc(C)c1NC(=O)CNC(=O)C(Cc1ccccc1)NC(=O)c1ccccc1 (stereo unspecified),–,–,–,–,·,–,·,·,·
CS(=O)(=O)Nc1ccc(C2=NN(S(=O)(=O)c3ccccc3)C(c3cccs3)C2)cc1 (stereo unspecified),7.0[inhibitor],–,–,·,–,·,–,–,–
Cc1nn(-c2ccccc2)c2nc3c(cc12)C(=O)CCC3,–,–,–,–,–,–,·,·,·
COc1cc(/C=N/S(=O)(=O)CCc2ccccc2)cc(OC)c1O,128.0,–,–,–,–,–,–,–,–
COc1ccc(OC)c2c(C)cc(N3CCCCCC3)nc12,–,–,–,–,·,–,·,·,·
Cc1cc(S(=O)(=O)N2CCCC2)ccc1OCC(=O)N1CCCCC1,–,–,–,–,·,–,·,·,·
CCOC(=O)c1c(NC(=O)Nc2ccc(F)cc2)sc2c1CCN(C)C2,129,–,–,–,–,141,–,–,–
CCCCn1c(-c2ccc(C(C)(C)C)cc2)nc2cc3[nH]c(=O)c(C(C)C)nc3cc21,–,–,–,–,·,69[inhibitor],–,–,–
COCCNC(=O)COc1ncnc2scc(-c3ccc(F)cc3)c12,143,–,–,–,–,–,–,–,–
CC1(C)C2CCC1(CS(=O)(=O)N1CCN(c3ccc(F)cc3)CC1)C(=O)C2 (stereo unspecified),–,–,–,–,·,–,·,·,·
O=C(Cn1c(=O)n(-c2ccc(F)cc2)c(=O)c2sccc21)NC1CCCCC1,–,–,–,–,–,–,·,·,·
CCC(CC)C(=O)Nc1cc(C(=O)OC)ccc1C(=O)OC,194,–,–,–,–,–,–,–,–
CCOC(=O)NC(=O)CSc1nnnn1-c1ccc(C)cc1,2.0[inhibitor],–,–,–,–,2.0[inhibitor],–,–,–
COc1ccccc1NC(=O)N1CCCC1C(=O)Nc1nnc(C(C)C)s1 (stereo unspecified),3.0[inhibitor],–,–,–,–,3.0[inhibitor],–,–,–
Cc1onc(-c2ccccc2)c1C(=O)NC(=S)NNC(=O)c1ccncc1,131.0,–,–,–,–,–,–,–,–
